Measurements of several laboratories.
Lines come from different studies, so protocols differ.
Target: Wee1-like protein kinase 2 (WEE2, Homo sapiens, UniProt P0C1S8)

Cc1cnc(Nc2ccc(C(=O)N3CCC(N4CCCC4)CC3)cc2)nc1-c1cc2ccccc2s1 — remaining binding (binding; competition with immobilised ligand; 1 µM): 15%
O=C(Nc1c[nH]nc1C(=O)NC1CCNCC1)c1cc(F)cc(F)c1 — remaining binding (binding; competition with immobilised ligand; 1 µM): 100%
O=C(c1ccc(Nc2nccc(-c3cc4ccccc4s3)n2)cc1)N1CCC(N2CCCC2)CC1 — remaining binding (binding; competition with immobilised ligand; 1 µM): 65%
C[C@@H]1CCN(c2nccc(-c3cnn4ncccc34)n2)C1 — remaining binding (binding; 1 µM): 87%
COc1cccc(CNC(=O)c2nc3scc(COCc4ccc(C(=O)O)cc4)c3c(=O)[nH]2)c1 — remaining binding (cell-free assay; competition with immobilised ligand; 1 µM): 96.9%
O=C(c1ccc(Nc2ncc(Cl)c(-c3cc4ccccc4s3)n2)cc1)N1CCC(N2CCCC2)CC1 — remaining binding (binding; competition with immobilised ligand; 1 µM): 27%
COc1ccnn2ncc(-c3ccnc(N(C)C)n3)c12 — remaining binding (binding; 1 µM): 96%
O=C(Nc1cnc(Oc2ccc(F)cc2)nc1)N1CCc2ncccc2[C@@H]1c1ccc(F)cc1 — remaining binding (cell-free assay; competition with immobilised ligand; 1 µM): 95%
COc1cnc(Nc2cccc(S(N)(=O)=O)c2)nc1N1CCN(c2ccccc2)CC1 — remaining binding (binding; competition with immobilised ligand; 1 µM): 96%
C[C@@H](c1ccc(-n2cnc3c(N)ncnc32)cc1)N1CCc2nn(C)c(Cc3ccccc3)c2C1=O — remaining binding (binding; competition with immobilised ligand; 0.1 µM): 92%
CCCCN(CCCC)C(=O)CN1C[C@@H](c2cc(OC)c3c(c2)OCO3)[C@H](C(=O)O)[C@H]1CC(C)(C)CCC — remaining binding (cell-free assay; competition with immobilised ligand; 1 µM): 89.1%
CCN1CCN(Cc2ccc(C(=O)Nc3ccc(C)c(Oc4ccc5c(c4)CC(=O)N5)c3)cc2C(F)(F)F)CC1 — remaining binding (binding; competition with immobilised ligand; 1 µM): 100%
CN(CCCC(F)(F)F)c1nccc(-c2cnn3ncccc23)n1 — remaining binding (binding; 1 µM): 97%
C=CC(=O)N1CCC(C(=O)NCC(=O)N2CCN(c3nc(-c4cnc(N)nc4C(F)F)nc(N4CCOCC4)n3)CC2)CC1 — remaining binding (binding; competition with immobilised ligand; 1 µM): 100%
CNC(=O)[C@@H]1CC[C@@H](n2c(-c3ccc4cnccc4c3)nc3ccc(C(=O)NCc4cccc(C(N)=O)c4)cc32)C1 — remaining binding (binding; competition with immobilised ligand; 1 µM): 100%
CN(c1nccc(-c2cnn3ncccc23)n1)C1CC1 — remaining binding (binding; 1 µM): 100%
CNC(=O)c1ccc(Nc2ncc(C(F)(F)F)c(NCc3nccnc3N(C)S(C)(=O)=O)n2)cc1 — remaining binding (cell-free assay; competition with immobilised ligand; 0.1 µM): 97%
N[C@@H]1CCN(c2nccc(-c3cnn4ncccc34)n2)C1 — remaining binding (binding; 1 µM): 100%
CNCc1ccccc1-c1csc([C@@H](C)Nc2nc(C)nc3cc(OC)c(OC)cc23)c1 — remaining binding (cell-free assay; competition with immobilised ligand; 1 µM): 100%
Cc1cnn2ncc(-c3ccnc(N(C)C)n3)c2c1 — remaining binding (binding; 1 µM): 100%
CCc1ccccc1C(=O)Nc1n[nH]c2c(C)c(F)c(C3C(C#N)=C(C)N(C)C(C)=C3C#N)cc12 — remaining binding (cell-free assay; competition with immobilised ligand; 1 µM): 82%
